NPY2 pot ag: human NPY-Y2 potentiation or agonism, primary screen; AID 1359; cells expressing NPY-Y2, potentiator/agonist read-out; P49146; actives 0.45% (n = 220,000); activation, % at 3.6 µM; in the data active = activation above about 27%;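 also: cells stimulated with NPY near EC25 plus isoproterenol at EC100; 0% = vehicle plus submaximal agonist and 100% = vehicle plus saturating agonist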
Target sequence (P49146 whole entry, looked up): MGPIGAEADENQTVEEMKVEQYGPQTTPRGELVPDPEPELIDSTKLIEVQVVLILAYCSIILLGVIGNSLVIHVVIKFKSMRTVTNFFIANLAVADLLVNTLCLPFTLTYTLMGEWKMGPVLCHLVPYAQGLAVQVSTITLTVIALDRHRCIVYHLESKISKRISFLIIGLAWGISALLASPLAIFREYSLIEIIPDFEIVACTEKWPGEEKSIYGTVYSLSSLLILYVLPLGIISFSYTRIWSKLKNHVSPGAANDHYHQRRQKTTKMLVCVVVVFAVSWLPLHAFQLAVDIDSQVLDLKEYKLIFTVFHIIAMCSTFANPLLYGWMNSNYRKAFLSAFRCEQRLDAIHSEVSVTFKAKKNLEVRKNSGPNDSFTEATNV
EP2 mod: modulators of human EP2 prostaglandin E2 receptor | EP2-expressing cells, cAMP HTRF FRET, PGE2 co-stimulation | AID 940 | actives 0.83% (n = 260,000) | P43116 | induction, % at 25 µM;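 active = compounds whose cAMP rise, as percent of the full-agonist control response, exceeds 60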;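 also: rat C6 glioma line stably carrying human EP2 under a CMV promoter; the protocol text gives 20 µM as final concentration; 100% = response of wells given 1 µM PGE2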
NPY-Y2 antag: blocks the human neuropeptide Y Y2 receptor | P49146 | NPY-Y2 expressing cells, antagonist mode | inhibition, % at 2.7 µM | actives 0.99% (n = 140,000); in the data active = inhibition above about 17%;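 also: 0% = vehicle with agonist challenge and 100% = reference antagonist with challenge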
NPY-Y1 PAM-ag: human NPY-Y1 potentiation or agonism, primary screen; P25929; NPY-Y1 expressing cells, potentiator/agonist activation; activation, % at 3.6 µM; actives 0.37% (n = 220,000); AID 1304; in the data active = activation above about 33%, passing the limit was not always enough;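 also: cells stimulated with NPY at EC10 then isoproterenol at EC100; 0% = low agonist plus stimulus and 100% = saturating agonist plus stimulus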
EP2 antag: inhibitors of human EP2 prostaglandin E2 receptor; P43116; C6 glioma cells expressing human EP2, cAMP TR-FRET; cells stimulated with saturating PGE2; inhibition, % at 25 µM; actives 0.52% (n = 260,000); AID 1422;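 active = percent inhibition above 40 after rounding to a whole number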;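 also: rat C6 glioma host cells with rolipram phosphodiesterase inhibitor present; the protocol text gives 20 µM as final concentration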
NPY Y1 blocker: NPY-Y1 (human) receptor antagonism; P25929; HEK293-CNG Y1 cells, membrane potential fluorescence; NPY at EC95, then isoproterenol; inhibition, % at 3.6 µM; actives 1% (n = 200,000); AID 1040;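 active = inhibition above the campaign mean inhibition of all tested compounds plus 3 SD, cut at about 20% in these data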;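 also: 0% = DMSO wells given NPY plus isoproterenol and 100% = isoproterenol alone without NPY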
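Material: HEK293 cells with Y1 receptor plus CNG channel; times: compound incubation 1 h at room temperature, readout 45 min post-stimulation; signal: fluorescence, membrane potential probe; read-out basis: fluorescence ratio normalized to % inhibition between controls; benchmarks: full-block control isoproterenol-only wells, zero-block control NPY plus isoproterenol wells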
An asterisk follows results filed as active; nt = no result given; ! = not active in a repeat. Sampled rows, rich in hits. Any-hit rate of the full collection: about 2.8%.

SMILES	NPY2 pot ag	EP2 mod	NPY-Y2 antag	NPY-Y1 PAM-ag	EP2 antag	NPY Y1 blocker
COc1ccc(/C=N/NC(=O)c2cccnc2)cc1COc1ccc(NC(C)=O)cc1	-1	-69	nt	5	15	nt
CCCNC(=O)c1cc(-c2ccccc2Cl)on1	nt	-70	nt	nt	15	nt
CC(=O)C1=C(O)C(=O)N(CCNCCO)C1c1ccc(C(C)C)cc1 (configuration not stated)	nt	10	nt	nt	9	nt
FC(F)(F)c1cc(Oc2ccccc2)nc(-c2ccccn2)n1	14	8	1	25	9	-3
Cc1ccc(S(=O)(=O)N2CCCC(C(=O)N3CCC(C)CC3)C2)cc1 (configuration not stated)	nt	-56	nt	nt	6	nt
CC(=O)O[C@@H]1CC[C@]2(C)C(=C[C@H]([C@@H]3C=C4C[C@@H](OC(C)=O)CC[C@]4(C)C4=C3[C@@H]3C[C@@H]5O[C@@]6(CC[C@H](C)CO6)[C@@H](C)[C@@H]5[C@@]3(C)CC4)C3=C2CC[C@@]2(C)[C@@H]4[C@@H](C)[C@]5(CC[C@H](C)CO5)O[C@@H]4C[C@H]32)C1	nt	20	nt	nt	40*	nt
O=C(Nc1ccc2nn(-c3ccccc3)nc2c1)c1ccco1	12	-69	2	0	41*!	7
Cc1cc(N2CCOCC2)ccc1/C=C\[N+](=O)[O-]	13	-39	-3	-13	57*	-3
CCN(Cc1ccccc1)C(c1ccc(Cl)cc1)c1nnnn1C(C)(C)C (configuration not stated)	-5	31	3	14	3	13
C/C(=N\Nc1cc(C(F)(F)F)ccc1Cl)c1ccccc1O	-5	65*	8	-23	5	5
O=C1CCC(/C=C/c2ccccc2)=NN1Cc1ccc(Cl)c(Cl)c1	-10	-48	25*	-34	9	20*
CC(=O)c1cccc(Nc2nc(-c3ccc(O)cc3O)cs2)c1	nt	-136	nt	nt	70*	nt
CCOC(=O)c1cnc2ccc(OCC)cc2c1NCc1ccccc1OC	-24	4	49*	-60	10	27*
COc1ccc(C2c3c(-c4cc(Cl)c(C)cc4O)n[nH]c3C(=O)N2Cc2cccnc2)cc1OC (configuration not stated)	-19	27	55*	-9	0	45*
O=C1C2=C(Nc3cc([N+](=O)[O-])ccc3N2)O[C@H]1c1ccc([C@H]2OC3=C(Nc4ccc([N+](=O)[O-])cc4N3)C2=O)cc1	nt	-24	nt	nt	58*	nt
Cc1nc(SC(C(=O)c2ccccc2)c2ccccc2)nc2ccccc12 (configuration not stated)	-6	40	9	-15	7	6
CC(=O)Nc1ccc(N2C(C(C)=O)=NN(c3ccccc3)C2c2cccs2)cc1 (configuration not stated)	-4	25	0	13	5	1
CCOC(=O)c1cc(CC)sc1NC(=O)c1ccc(N2C(=O)CCC2=O)cc1	7	59	-1	19	6	-2
Cc1ccc(-n2c(C)cc(/C=N/NC(=O)Cn3c4ccccc4c(=O)c4ccccc43)c2C)cc1	56*	-15	1	61*	10	-5
COC1=CC(=O)C(O)=C(CCCCCCC/C=C/CCCCCCCC2=C(O)C(=O)C=C(OC)C2=O)C1=O	nt	nt	nt	nt	54*	nt
CCOC(=O)c1ccccc1NC(=O)CSc1nnnn1C1CCCCC1	-27	64*!	10	-23	3	6
CC(C)c1ccc(N(CC(=O)N/N=C/c2ccc(OC3CSC3)cc2)S(=O)(=O)c2ccccc2)cc1	6	55	3	-1	9	-2
COC(=O)c1c(NC(=O)c2c(-c3ccccc3Cl)noc2C)sc2c1CCC2	-32	31	23*	-25	nt	37*
COc1ccc(NC(=O)C2CC(=O)N(c3ccc(Cl)cc3)C2)c(OC)c1 (configuration not stated)	nt	-25	nt	nt	12	nt
O=[N+]([O-])c1ccccc1Nc1c2ccccc2nc2ccccc12	49*	15	nt	50*	6	-8
SMILES	NPY2 pot ag	EP2 mod	NPY-Y2 antag	NPY-Y1 PAM-ag	EP2 antag	NPY Y1 blocker
CCO[C@H]1OC(C(=O)NCc2ccccc2)=C[C@@H](c2ccc(C(F)(F)F)cc2)[C@@H]1CCCO	11	10	nt	37*	9	-8
COCC(C)NC(=O)C(C)Sc1nc(-c2ccccc2)cc(C(F)(F)F)n1 (configuration not stated)	nt	-97	nt	nt	21	nt
C=CCSC1=N/C(=C\c2sccc2C)C(=O)S1	7	64*	4	-3	5	7
Cc1c(N2C(=O)/C(=C3/C(=O)N(C)c4ccccc43)SC2=S)c(=O)n(-c2ccccc2)n1C	7	2	9	8	2	2
CCN1CCN(c2ccc(NC(=O)c3ccc([N+](=O)[O-])o3)cc2Cl)CC1	-4	-156	nt	-7	116*!	-4
Cc1nn(CCC(=O)N[C@@H](Cn2nnc3ccccc32)C(C)C)c(C)c1C	nt	-3	nt	nt	nt	nt
CCCNC(=O)COC(=O)CCC(=O)c1ccc(F)cc1	-11	-7	2	-23	13	12
CCOc1ccc(C2C(C#N)=C(N)Oc3n[nH]c(-c4cc(OC)ccc4OC)c32)cc1 (configuration not stated)	nt	-13	nt	nt	7	nt
C[C@H](NCCN(C)C)[C@@H]1CC[C@@H]2[C@H]3CCc4cc(O)ccc4[C@@H]3CC[C@]21C	nt	-33	nt	nt	53*	nt
O=c1cc(CN2CCc3ccccc32)c2ccc(O)cc2o1	0	5	nt	-24	1	1
C=CC[n+]1cccc2c3ccccc3ccc21	nt	20	nt	nt	9	nt
c1cc(-c2sc(-c3ccncc3)c(-c3ccncc3)c2-c2ccncc2)ccn1	4	-12	nt	17	41*!	nt
Cc1cc(C)c2cc(C#N)c(SCC(=O)N3CCc4ccccc43)nc2c1	nt	36	nt	nt	11	nt
O=C(CSc1nnc(CNc2cccc(C(F)(F)F)c2)n1Cc1ccco1)NC1CCCCC1	nt	-5	nt	nt	8	nt
COc1ccc2nc3sc(C(=O)Nc4c(C)cccc4C)c(N)c3cc2c1	nt	-73	nt	nt	13	nt
O=C(O)c1ccc(CSc2ncccc2-c2nc3ccccc3[nH]2)cc1	nt	-5	nt	nt	13	nt
Brc1csc(/C=N/Nc2nc3ccccc3s2)c1	1	-11	1	-12	4	3
O=C(Cc1cccs1)N(Cc1cccs1)C1(C(=O)NC2CCCCC2)CCCCC1	-8	51	37*	-25	7	52*
Cc1cc2cc3c(cc2nc1SCC(=O)c1ccccc1)OCO3	nt	70*	nt	nt	13	nt
CC(C)c1ccc(N2CCN(C(=O)c3ccccc3NC(=O)/C=C\C(=O)O)CC2)cc1	-16	-8	-3	-2	11	-5
Cc1ccc(Nc2nc(N3CCOCC3)c3ccccc3n2)cc1	-53	-7	8	-38	18	23*
COC(=O)[C@@]1(Cc2ccc(OC)cc2)[C@H]2c3cc(C(=O)N4CCCC4)n(Cc4ccc(OC)c(OC)c4)c3C[C@H]2CN1C(=O)c1ccccc1	-9	16	12	-23	14	10
O=C(Nc1ccc2nn(-c3ccccc3)nc2c1)c1cccnc1	0	-13	0	-5	40*	2
CCCCOn1c(C)c(C(=O)OCC)c2c3nonc3ccc21	-45	nt	23*	-67	6	67*
Cc1ccc2nc3c(cc(C(=O)NCc4ccccc4)c(=N)n3C(C)C)c(=O)n2c1	nt	11	nt	nt	12	nt
COc1ccc(N=CC2=C(Nc3ccc(OC)cc3)c3c(C)nn(-c4ccccn4)c3CC2)cc1	3	nt	13	-18	7	21*
Clc1ccc(CSc2ncnc3c2ncn3[C@@H]2CCCCO2)cc1	nt	-3	nt	nt	45*	nt

Screening data: PubChem, several laboratories
